IEC-6 tox: IEC-6 cytotoxicity, counter-screen for KLF5 inhibitors. inhibition, % at 5 µM. luminescence viability. actives 0.78% (n = 290,000); in the data active = inhibition above about 22%
Ba/F3 V617F tox: reduce viability of Ba/F3 cells dependent on JAK2V617F; Ba/F3 EpoR-JAK2V617F viability, ATP luminescence; inhibition, % at 5.6 µM; actives 1.1% (n = 220,000); AID 1446;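 active = inhibition above the campaign mean plus 3 SD over all tested compounds, cut at about 24% in these data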;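 note: cytokine-independent growth of Ba/F3 cells driven by EpoR plus mutant JAK2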
APP transl inh: APP translation inhibition; SH-SY5Y APP 5'UTR-luciferase reporter, luminescence; inhibition, % at 2 µM; actives 0.82% (n = 190,000); AID 1285;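 active = inhibition above a set limit, derived from the sample mean plus 3 SD, cut at about 45% in these data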
b-catenin transl: alters nuclear translocation of beta-catenin in HeLa cells; immunofluorescence imaging; nuclear translocation activity, % at 5 µM; actives 0.3% (n = 190,000); AID 1665;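 active = nuclear translocation activity above 50% at 5 µM, with a well cell count of 50 or more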;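 note: per-cell ratio of nuclear to cytoplasmic median beta-catenin stain intensity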
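Test system: human HeLa cells, endogenous beta-catenin. Times: 24 h compound exposure, 37°C. Measured by: beta-catenin immunofluorescence imaging with DAPI.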
BaF3 parental: reduces parental Ba/F3 cell viability, JAK2V617F counter-screen | inhibition, % at 5.6 µM | actives 1.1% (n = 220,000) | CellTiter-Glo ATP luminescence;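 active = inhibition above a per-campaign cutoff, the mean inhibition of all tested compounds plus 3 SD, cut at about 27% in these data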
MT stabilizer: microtubule stabilizers in HeLa cells; HeLa tubulin immunostaining HCS, 24 h; share of cells brighter than vehicle mean+2SD; % tubulin-high responders, % at 10 µM; actives 0.83% (n = 200,000);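 active = plate Z-score above 3 for both tubulin-high and condensed-nucleus cell shares, with cell loss under 80%, at 10 µM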;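 note: anti alpha tubulin signal scored within the nucleus-defined area of each cell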
A number is an active result; . = inactive; / = not tested or not shown. Hits are enriched below; roughly 2.2% of the tested compounds scored in any of these assays.

SMILES	IEC-6 tox	Ba/F3 V617F tox	APP transl inh	b-catenin transl	BaF3 parental	MT stabilizer
O=C(Cn1cc(C(=O)c2ccccc2)c2ccccc21)NCc1ccco1	.	.	.	.	.	31
C=CCN1C(=O)NC(=O)/C(=C/C=C/c2ccccc2)C1=O	.	.	74	.	.	.
O=C1C(=O)c2ccccc2-c2ccccc21	103	100	58	.	102	.
CCCCCCn1c(O)c(C=NC2CCCCC2N)c(=O)[nH]c1=O (stereo not drawn)	.	.	.	.	93	.
C[N+]12CCC(CC1)C(=C(c1ccccc1)c1ccccc1)C2	.	.	.	/	.	.
CCCCCn1c(=O)c(C(=O)Nc2nc(CC(=O)OCC)cs2)c(O)c2ccccc21	.	.	.	.	.	.
CC(=NCC1CCCO1)c1c(O)n(-c2ccccc2C)c(=O)[nH]c1=O (stereo not drawn)	.	.	/	.	.	/
CC(=O)NC(Cc1ccc(N(CCCl)CCCl)cc1)C(=O)NC(C(=O)O)C(C)C (stereo not drawn)	.	.	.	.	.	.
Nc1ccccc1-[n+]1c(-c2ccccc2)cc(-c2ccccc2)cc1-c1ccccc1	.	49	/	.	52	/
C[C@H](NC(=O)N1C[C@H]2C[C@@H](C1)c1cccc(=O)n1C2)C(=O)Nc1ccccc1F	.	/	/	/	/	/
O=C(Nc1ccc(OC(=O)N2CCCCC2)cc1)N1CCOCC1	.	.	52	.	.	.
Cc1cc(OCC(=O)N[C@H](C(=O)O)c2ccccc2)c2c3c(c(=O)oc2c1)CCC3	.	/	/	/	/	/
COC(=O)C1CN(C#N)N(c2ccc(Cl)cc2)C12c1ccccc1-c1ccccc12 (stereo not drawn)	46	95	94	/	29	.
COc1ccc(C(=O)N2C[C@H]3C[C@@H](C2)c2cccc(=O)n2C3)cc1OC	.	/	/	/	/	/
C=C(C=O)C[C@@H]1C[C@H](O)C2OC3C[C@]4(C)OC5/C=C\CC6OC7C(CC=CCC6OC5CCCC4OC3CC2O1)OC1CC2OC3CC(=O)OC3C[C@@H](C)C[C@@]2(C)OC1C[C@@H]7C (stereo partly drawn)	/	/	/	.	/	/
Cc1[nH]c2c(C(F)(F)F)cccc2c1CCN	.	.	48	/	.	.
CC[n+]1c(SC)ccc2cc(OC)ccc21	.	85	.	.	84	.
CN(C)C(Cc1ccccc1)C(=O)c1c[nH]c2ccccc12 (stereo not drawn)	.	/	/	/	/	/
O=C(CCc1ccc(O)cc1)N1C[C@H]2C[C@@H](C1)c1cccc(=O)n1C2	.	/	/	/	/	/
CC(=O)C1(c2ccccc2)CCN(C(=O)C2CCC(=O)N(CCc3cccc(F)c3)C2)CC1 (stereo not drawn)	.	/	/	/	/	/
NC(N)=N/N=C/c1ccc(N2CCOCC2)cc1	.	58	.	.	72	10
O=c1[nH]c(O)c(/C=C2/C=CC(c3cc(Cl)ccc3Cl)=N2)c(=O)[nH]1	.	.	/	.	.	/
O=C(/C=C/c1c[nH]c2ccccc12)c1c(O)n(CCc2ccccc2)c(=O)[nH]c1=O	.	.	/	.	34	/
COc1ccc(CCNCc2ccc(C)s2)cc1OC	.	.	.	.	.	.
C=CC(C)C(C(=O)c1ccccc1)N(C)C (stereo not drawn)	.	27	.	.	31	.
SMILES	IEC-6 tox	Ba/F3 V617F tox	APP transl inh	b-catenin transl	BaF3 parental	MT stabilizer
CCOC(=O)C1CCN(/C=C2/C(=O)NC(=O)N(Cc3ccco3)C2=O)CC1	.	.	.	.	.	41
O=C(c1ccc2c(c1)ncn2C1CCCCC1)N1CCC2(CC1)OCCO2	.	.	.	.	.	27
COc1ccc(-c2cc(-c3ccccc3)[n+](C)c(-c3ccccc3)c2)cc1	.	99	.	.	76	.
O=C(/C=C/c1ccc(Cl)cc1)NC(=S)N1C[C@H]2C[C@H](C1)c1cccc(=O)n1C2	.	/	/	/	/	/
CC1Oc2cc3c(-c4c(O)cc(O)c5c(O)c6c(cc45)OC(C)C(C)C6=O)c(O)cc(O)c3c(O)c2C(=O)C1C (stereo not drawn)	.	96	/	.	35	/
CCN1CCN(CC(c2ccccc2)c2ccccc2)CC1	.	/	/	/	/	/
Cc1cc([N+](=O)[O-])c2ccccc2[n+]1[O-]	101	100	/	.	106	/
CN(C)C(=O)O/N=C(\N)COc1ccc(C(C)(C)C)cc1	.	.	/	.	.	/
COc1ccc(Cc2nccc3cc(OC)c(OC)cc23)cc1OC	.	.	.	.	27	.
Cc1cccc(-c2nc3ccc(C(=O)N4CCC5(CC4)OCCO5)cc3nc2-c2cccc(C)c2)c1	.	/	/	/	/	/
CC[N+]12CCC(CC1)C(=C(c1ccccc1)c1ccccc1)C2	.	.	.	.	29	.
O=C(c1ccccc1)C(CN1CCCC1)c1ccccc1 (stereo not drawn)	.	.	92	.	.	.
CCOC(=O)c1c(C=O)c2ccccc2n1Cc1ccccc1	.	/	/	/	/	/
C=CCN(CC#CCOc1ccccc1OC)CC=C	.	.	.	.	.	.
CN1CCN(c2ccc(S(C)(=O)=O)cc2[N+](=O)[O-])CC1	.	.	.	.	.	.
CCOC(=O)c1ccc2c(c1)n(Cc1ccccc1)c(C)[n+]2CC	.	.	.	.	27	.
CN1CCN(c2ccc([N+](=O)[O-])c3no[n+]([O-])c23)CC1	90	99	/	.	107	/
O=C(c1ccco1)c1cn(Cc2ccc(Cl)cc2)c2ccccc12	.	.	.	/	.	5.6
CN1C(=O)C(c2ccc([N+](=O)[O-])cc2[N+](=O)[O-])C(=O)N(C)C1=O	.	/	/	/	/	/
Cn1c(=O)c2c(nc(N/N=C/c3c(O)n(C4CCCCC4)c(=S)[nH]c3=O)n2C)n(C)c1=O	.	.	/	.	.	/
CC(C)[C@]12O[C@H]1[C@@H]1O[C@]13[C@]1(O[C@H]1C[C@H]1C4=C(CC[C@@]13C)C(=O)OC4)[C@@H]2O	97	99	/	.	105	/
Cc1ccc(N2C(=O)NC(=O)/C(=C\C=C\c3ccco3)C2=O)cc1C	.	.	47	.	.	.
Oc1cccc2cccnc12	37	/	/	/	/	/
CC1CCC2C(C)C(=O)OC3OC4(C)CCC1C32OO4 (stereo not drawn)	.	/	/	/	/	/
CCCCn1c(O)c(C=NC2CCCCC2N)c(=O)[nH]c1=O (stereo not drawn)	.	.	.	/	.	.
SMILES	IEC-6 tox	Ba/F3 V617F tox	APP transl inh	b-catenin transl	BaF3 parental	MT stabilizer
O=C1C2CCN(CC2)C12CC2c1ccc(C(F)(F)F)cc1 (stereo not drawn)	.	.	/	.	.	/
CN(C)C(Cc1ccccc1)C(=O)c1ccccc1 (stereo not drawn)	.	.	.	.	34	.
COc1ccc(CCNCc2sccc2C)cc1OC	.	.	.	.	.	.
Clc1cc(Cl)cc(NC2=NCCS2)c1	.	.	/	.	.	/
COc1ccc(/C=N\N=C(N)N)cc1	.	.	.	.	.	.
CC1CCCCC1NC1CCN(C)CC1 (stereo not drawn)	.	/	/	/	/	/
CCOC(=O)CC(NC(=O)C(Cc1ccc(N(CCCl)CCCl)cc1)NC(C)=O)C(=O)OCC (stereo not drawn)	.	.	86	.	.	.

High-throughput results deposited in PubChem by several laboratories.
